Ba/F3 V617F tox = loss of viability in JAK2V617F-driven Ba/F3 cells | Ba/F3 EpoR-JAK2V617F viability, ATP luminescence | inhibition, % at 5.6 µM | hit rate 1.1% among 220,000 | AID 1446;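 active = inhibition above the campaign mean plus 3 SD over all tested compounds, cut at about 24% in these data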;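 also: cytokine-independent growth of Ba/F3 cells driven by EpoR plus mutant JAK2; 0% = DMSO-treated cells and 100% = JAK inhibitor I control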
BaF3 parental = counter-screen for JAK2V617F inhibitors: parental Ba/F3 viability inhibitors; CellTiter-Glo ATP luminescence; inhibition, % at 5.6 µM; hit rate 1.1% among 220,000;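 active = inhibition above a per-campaign cutoff, the mean inhibition of all tested compounds plus 3 SD, cut at about 27% in these data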;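 also: 0% = DMSO wells and 100% = JAK Inhibitor I control wells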
L major viab = Leishmania major promastigote growth inhibition | Leishmania major promastigotes, resazurin fluorescence viability | inhibition, % at 10 µM | hit rate 9% among 200,000; in the data active = inhibition above about 50%;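 also: promastigotes grown with compound for 44 hours at 28 °C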
bCat nuc transl = alters nuclear translocation of beta-catenin in HeLa cells; immunofluorescence imaging; nuclear translocation activity, % at 5 µM; hit rate 0.3% among 190,000; AID 1665;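 active = nuclear translocation activity above 50% at 5 µM, with a well cell count of 50 or more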;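 also: per-cell ratio of nuclear to cytoplasmic median beta-catenin stain intensity; plate controls were DMSO negative control for no effect and GSK-3 inhibitor IX positive control for full effect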
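System: HeLa cells, endogenous beta-catenin; compound dosing: 5 µM primary single dose, 0.1% DMSO, 0.02–20 µM confirmation series; incubation: 24 h compound exposure at 37°C, 5% CO2; signal: beta-catenin immunofluorescence imaging with DAPI; evaluation: % activation, nuclear-to-cytoplasmic median beta-catenin signal ratio per cell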
MT stabilize HCS = microtubule stabilization, imaging screen. HeLa tubulin immunostaining HCS, 24 h; share of cells brighter than vehicle mean+2SD. % tubulin-high responders, % at 10 µM. hit rate 0.83% among 200,000;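 active = plate Z-score above 3 for both tubulin-high and condensed-nucleus cell shares, with cell loss under 80%, at 10 µM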;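 also: anti alpha tubulin signal scored within the nucleus-defined area of each cell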
APP 5UTR inh = APP translation inhibition; SH-SY5Y APP 5'UTR-luciferase reporter, luminescence; inhibition, % at 2 µM; hit rate 0.82% among 190,000;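 active = inhibition above a set limit, derived from the sample mean plus 3 SD, cut at about 45% in these data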
L major 1uM = L. major promastigote growth inhibition, 1 uM repeat; shares compounds with L major viab; resazurin fluorescence, 48 h; inhibition, % at 1 µM; hit rate 13% among 1,100; AID 1258;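 active = inhibition above about 50% in both repeat tests, limit read from the data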
* = called active by the depositor; . = no result given. An excerpt weighted towards active compounds, which were near 9.6% of everything screened.

SMILES	Ba/F3 V617F tox	BaF3 parental	L major viab	bCat nuc transl	MT stabilize HCS	APP 5UTR inh	L major 1uM
O=C(/C=C1\NC2(CCCC2)Cc2ccccc21)N1CCOCC1	-1.5	4.1	87.6*	-0.7	2.5	4.7	-2.4
CCc1ccc(N2CC(O)(c3cccs3)[N+]3=C2SCCC3)cc1 (configuration not stated)	52.1*	56.7*	72.5*	-0.6	2.3	1.3	3.6
O=C(NC1CCN(C(=S)NCc2ccco2)CC1)c1cccc(F)c1	-0.4	4.5	-7.8	-4.7	4.3	6.6	.
O=C(COc1ccccc1)NNc1nc2c(F)cc(F)cc2s1	3.4	4.9	-3.4	-5.0	2.5	2.7	.
CCCNC(=O)c1cccc(C(F)(F)F)c1	5.8	4.2	2.2	2.3	3.2	4.1	.
COc1cccc(CNCCNC(=O)c2nonc2N)c1	-1.5	-1.1	-7.1	0.0	2.9	-1.3	.
Fc1cccc(NC(=S)NCc2ccc(Cl)cc2)c1	-1.4	1.8	70.0*	-4.7	0.9	-2.0	6.3
O=C(C1CCN(S(=O)(=O)c2cccc3cccnc23)CC1)N1CCN(c2ccccn2)CC1	-3.2	7.5	-2.1	-0.6	2.7	-3.3	.
CCN(CC)CCN(C)C1CCC(c2ccccc2)CC1 (configuration not stated)	-0.3	9.3	94.2*	0.9	2.6	-3.5	75.5*
CCOC(=O)c1ccc(N2C(=O)c3n[nH]c(-c4ccco4)c3C2c2cccc([N+](=O)[O-])c2)cc1 (configuration not stated)	-0.7	3.0	96.5*	0.9	2.6	-7.0	-5.1
O=C(c1cc2ccccc2o1)N1CCN(S(=O)(=O)c2cccs2)CC1	2.2	3.5	72.1*	-18.9	4.1	5.4	-6.2
Cc1ccc(-n2nnnc2CCl)cc1	0.3	-1.6	95.7*	0.2	2.8	-18.6	14.7
CCOC(=O)C1(Cc2ccccc2C(F)(F)F)CCN(Cc2ccon2)CC1	-0.4	4.7	.	0.3	.	.	.
CC1=CC(C#N)(C#N)C(C#N)(C#N)C(c2ccccc2)N1 (configuration not stated)	-5.2	-2.1	-4.2	-8.8	1.7	-5.8	.
Cc1ccc(CN=C2Nc3ccccc3CS2)cc1	0.9	6.5	86.3*	.	1.9	-143.2	17.5
Oc1ccc(O)c(-c2cnns2)c1	-4.5	2.4	-3.7	2.6	1.0	6.3	.
C=CCc1c(C)nc(SC)nc1Nc1ccc(C)cc1	-3.3	0.1	97.1*	-1.3	1.4	.	24.5
COc1cc(NC(=O)c2ccc(C(C)(C)C)cc2)c(OC)cc1NC(=O)CN1CCCCC1	-3.6	5.3	21.3	0.7	2.4	12.9	.
CN(C)c1cc[n+](CC(=O)Nc2ccc(Oc3ccccc3)cc2)cc1	-1.5	6.2	-5.5	6.1	2.4	13.0	.
COc1ccc(-c2nnc(SCC(=O)Nc3ccc4c(c3)OCCO4)n2N)cc1OC	2.0	5.0	-5.2	-4.9	2.5	-7.4	.
COc1ccc(N2CCCCn3c2nc2c3c(=O)n(C)c(=O)n2C)cc1	1.2	1.8	1.7	-8.4	0.9	-19.4	.
O=C(CSc1nc2ccccc2[nH]1)N1CCN(c2ccc(F)cc2)CC1	0.1	5.6	57.6*	.	2.0	-14.3	-3.0
COC(=O)CSc1nccc(C)n1	-1.3	2.2	-2.1	-2.1	3.2	-8.0	.
CC(C)c1nnc(NC(=O)CCC(=O)N2CCN(Cc3ccccc3)CC2)s1	0.6	6.0	-5.1	-2.8	1.8	3.4	.
COc1ccc(C2=NCC(CSc3nnc(-c4ccc5c(c4)OCO5)o3)S2)cc1 (configuration not stated)	-0.7	50.6*	88.3*	-4.2	4.3	-1.0	91.0*
O=C(CCc1ccccc1)NNc1cc(N2CCCCC2)nc(N2CCCCC2)n1	-0.7	1.6	0.0	-1.3	1.8	18.6	.
Cc1ccc(NC(=S)NC(NC(=O)c2ccco2)C(Cl)(Cl)Cl)cc1 (configuration not stated)	1.7	2.5	83.3*	0.5	0.7	12.3	-5.8
Nc1c(C(O)(C(F)(F)F)C(F)(F)F)cc(C(O)(C(F)(F)F)C(F)(F)F)c2ccccc12	3.1	8.3	100.2*	.	1.3	-9.7	-7.1
Cc1ccc(OCCCCn2ccnc2)c(Cl)c1	0.6	7.6	98.3*	-0.8	1.3	-19.7	73.8*

Source: PubChem
